According to ChEMBL document CHEMBL5532647, “Design, synthesis, ADME and biological evaluation of benzylpiperidine and benzylpiperazine derivatives as novel reversible monoacylglycerol lipase (MAGL) inhibitors” (Eur J Med Chem, 2024):
Activity calls are given as the source filed them. The rule behind the calls is not given here.

How the values were obtained:
[1] = target: T1, Lysophosphatidylserine lipase ABHD12 (Homo sapiens) (UniProt Q8N2K0); experiment: Inhibition of human ABHD12 transfected in HEK293 cells at 10 uM preincubated with compound for 30 mins followed by 2-OG addition and measured after 5 mins by liquid scintillation spectroscopy; format: cell-based; conditions: time 35.0 min
T1 sequence (whole entry): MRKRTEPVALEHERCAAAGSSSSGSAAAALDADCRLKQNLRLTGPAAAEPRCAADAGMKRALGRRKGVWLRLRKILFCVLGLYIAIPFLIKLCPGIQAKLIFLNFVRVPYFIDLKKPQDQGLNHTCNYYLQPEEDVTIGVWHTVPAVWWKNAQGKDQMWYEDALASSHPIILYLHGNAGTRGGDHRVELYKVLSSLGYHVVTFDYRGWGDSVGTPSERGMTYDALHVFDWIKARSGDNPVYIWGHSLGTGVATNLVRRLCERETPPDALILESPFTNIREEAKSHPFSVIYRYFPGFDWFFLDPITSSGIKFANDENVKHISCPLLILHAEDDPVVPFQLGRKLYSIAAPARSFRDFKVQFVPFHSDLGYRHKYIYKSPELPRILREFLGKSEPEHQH
Procedure, shortened: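 Homogenates (40 μg) of HEK293 cells stably transfected with hABHD6 or hABHD12. Compound 10 μM preincubated 30 min at 37 °C, 500 rpm, in Tris/EDTA buffer with 0.1% fatty acid-free BSA, pH 7.6. Controls: WWL70 10 μM or THL 20 μM; DMSO vehicle. 2-OG 10 μM added for 5 min at 37 °C. Stopped with ice-cold CHCl3:MeOH; aqueous phase counted. No-enzyme blanks used; non-transfected HEK293 hydrolysis subtracted.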

[2] = target: T2, Monoglyceride lipase (Mus musculus) (UniProt O35678); experiment: Reversible inhibition of mouse brain MAGL at 10 uM incubated with compound for 25 mins by TAMRA-FP probe based SDS-PAGE analysis; format: tissue-based
T2 sequence (whole entry): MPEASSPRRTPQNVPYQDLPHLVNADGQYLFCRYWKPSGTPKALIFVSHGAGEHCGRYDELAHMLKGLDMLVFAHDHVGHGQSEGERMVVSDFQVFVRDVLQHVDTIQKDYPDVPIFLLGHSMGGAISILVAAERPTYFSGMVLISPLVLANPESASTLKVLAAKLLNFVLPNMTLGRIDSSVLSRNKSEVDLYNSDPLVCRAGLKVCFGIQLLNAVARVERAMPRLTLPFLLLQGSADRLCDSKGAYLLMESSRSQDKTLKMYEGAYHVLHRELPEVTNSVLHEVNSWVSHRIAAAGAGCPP
Procedure, shortened: (§1)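 Mouse brain membranes (2 mg/mL final, in PBS) preincubated 25 min at 25 °C with test compound (10 μM final) or DMSO vehicle. Controls: JZL-184, URB597 4 μM, WWL70 10 μM, THL, MAFP 5 μM. TAMRA-FP 125 nM final added for 5 min at 25 °C. Reaction stopped with Laemmli buffer, 3 min at 25 °C then 10 min at 90 °C. Separation by 10% SDS-PAGE, fluorescence scanning, three independent experiments.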

[3] = target: T3, Lysophosphatidylserine lipase ABHD12 (Mus musculus) (UniProt Q99LR1); experiment: Inhibition of mouse brain ABHD12 at 10 uM incubated with compound for 25 mins by TAMRA-FP probe based SDS-PAGE analysis; format: tissue-based; procedure, shortened: as §1
T3 sequence (whole entry): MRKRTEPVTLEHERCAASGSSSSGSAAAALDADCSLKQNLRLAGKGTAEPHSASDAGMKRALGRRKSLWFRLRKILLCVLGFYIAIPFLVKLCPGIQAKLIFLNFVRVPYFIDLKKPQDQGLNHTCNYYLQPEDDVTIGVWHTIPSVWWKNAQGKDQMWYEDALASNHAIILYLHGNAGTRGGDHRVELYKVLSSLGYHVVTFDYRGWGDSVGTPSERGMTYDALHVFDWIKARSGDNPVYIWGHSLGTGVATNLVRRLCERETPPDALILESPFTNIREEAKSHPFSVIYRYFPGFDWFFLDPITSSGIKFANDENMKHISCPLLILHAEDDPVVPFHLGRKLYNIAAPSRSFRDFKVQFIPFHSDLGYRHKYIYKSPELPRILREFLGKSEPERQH

[4] = target: Cannabinoid receptor 1 (Homo sapiens) (UniProt P21554); experiment: Displacement of [3H]CP55940 from human CB1 receptor at 10 uM incubated for 90 mins
Cannabinoid receptor 1 (Homo sapiens), sequence (P21554 whole entry): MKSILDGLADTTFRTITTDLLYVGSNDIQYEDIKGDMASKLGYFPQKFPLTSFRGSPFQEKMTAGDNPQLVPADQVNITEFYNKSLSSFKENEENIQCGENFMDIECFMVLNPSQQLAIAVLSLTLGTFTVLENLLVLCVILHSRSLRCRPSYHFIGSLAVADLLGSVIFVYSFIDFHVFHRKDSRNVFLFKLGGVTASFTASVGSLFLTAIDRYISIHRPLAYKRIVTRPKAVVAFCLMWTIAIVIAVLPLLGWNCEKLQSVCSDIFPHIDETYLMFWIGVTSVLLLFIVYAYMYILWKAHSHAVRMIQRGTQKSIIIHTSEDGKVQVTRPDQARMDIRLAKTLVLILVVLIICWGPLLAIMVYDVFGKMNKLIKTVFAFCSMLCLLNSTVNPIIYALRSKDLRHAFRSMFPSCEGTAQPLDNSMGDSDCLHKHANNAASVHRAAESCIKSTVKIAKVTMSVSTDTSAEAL
Procedure, shortened: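 Membranes expressing hCB1 or hCB2 in 50 mM Tris-HCl buffer, pH 7.4, with 2.5 mM EDTA, 5 mM MgCl2 and 0.5% fatty acid-free BSA. Incubated with compound (10 μM screening) or vehicle plus 0.5 nM [3H]CP55,940 for 90 min at 30 °C. Non-specific binding defined with 10 μM […]. GF/B filtration, ice-cold buffer washes, radioactivity counted. Two independent experiments in triplicate.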

[5] = target: T4, Monoglyceride lipase (Homo sapiens) (UniProt Q99685); experiment: Reversible inhibition of human recombinant MAGL using 4-nitrophenylacetate as substrate incubated for 15 mins in presence of DTT by microplate reader analysis
T4 sequence (whole entry): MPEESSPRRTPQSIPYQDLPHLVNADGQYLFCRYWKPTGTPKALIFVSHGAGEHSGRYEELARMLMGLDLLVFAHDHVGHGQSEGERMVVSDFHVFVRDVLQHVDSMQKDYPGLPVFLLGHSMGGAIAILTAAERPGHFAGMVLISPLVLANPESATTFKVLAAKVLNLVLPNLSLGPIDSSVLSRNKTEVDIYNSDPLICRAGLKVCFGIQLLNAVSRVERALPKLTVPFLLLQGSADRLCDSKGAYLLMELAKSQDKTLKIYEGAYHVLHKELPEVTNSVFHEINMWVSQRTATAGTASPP
Procedure, shortened: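 Human recombinant MAGL (11 ng/well) in 10 mM Tris, pH 7.2, with 1 mM EDTA and 0.1 mg/mL BSA, at room temperature. Compound plus 4-NPA incubated 15 min with 10 μM DTT before enzyme addition. Compound final 320–0.02 nM. Absorbance at 405 nm after 30 min, blank-subtracted. IC50 from sigmoidal dose–response fit.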

Monoglyceride lipase [6] = target: T5, Monoglyceride lipase (Homo sapiens, UniProt Q99685); experiment: Reversible inhibition of MAGL in human U-937 cells using 2-oleoylglycerol as substrate preincubated with compound for 30 mins followed by substrate addition and measured after 5 mins; format: cell-based
T5 sequence (Q99685 whole entry): T4 sequence (whole entry)
Procedure, shortened: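 Intact U937 cells co-incubated with compound for 30 min. Then 10 μM 2-oleoylglycerol plus 1.0 nM [3H]2-OG tracer added for a further 5 min at 37 °C. JZL-184 (1 μM) served as full-inhibition control. Two independent experiments in triplicate. IC50 given as mean (95% CI).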

Monoglyceride lipase [7] = target: T5, Monoglyceride lipase; experiment: Inhibition of human recombinant MAGL using 4-nitrophenylacetate as substrate incubated for 30 mins by microplate reader analysis

Row | SMILES | inhibition [1] | inhibition [2] | inhibition [3] | Activity [4] | inhibition [5] | IC50 (Monoglyceride lipase [6]) [nM] | IC50 (Monoglyceride lipase [7]) [nM]
1 | O=C(c1cc(O)ccc1F)N1CCC(Cc2cccc(Sc3cc(C(F)(F)F)ccn3)c2)CC1 | inactive | Active | inactive | inactive | inactive | 199 | 1.3
2 | O=C(c1cccc(O)c1)N1CCC(Cc2cccc(Sc3cc(C(F)(F)F)ccn3)c2)CC1 | inactive | Active | inactive | inactive | inactive | 197 | 2.5
3 | O=C(c1cccc(O)c1)N1CCC(Cc2ccc(F)c(Sc3cc(C(F)(F)F)ccn3)c2)CC1 | inactive | Active | inactive | inactive | inactive | 193 | 2.7
4 | O=C(c1cc(O)ccc1F)N1CCN(Cc2cccc(Sc3cc(C(F)(F)F)ccn3)c2)CC1 | inactive | Active | inactive | inactive | inactive | 489 | 5.2
